Measurements published in ChEMBL document CHEMBL1250450, “Well-defined regions of the Plasmodium falciparum reticulocyte binding protein homologue 4 mediate interaction with red blood cell membrane” (J Med Chem, 2010).
Residues, ends and D or L forms follow the SMILES beside them.

What was measured:
[1] = test system: Plasmodium falciparum; assay: Antiplasmodial activity against Plasmodium falciparum FCB2 assessed as inhibition of merozoite invasion of human erythrocytes at 200 uM after 18 hrs using hydroethidine staining by flow cytometry; type: functional; conditions: FCB2, 18 h
How it was run: (§1)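 Schizont-synchronized P. falciparum FCB-2 cultures incubated in triplicate with peptide (100 and 200 μM) using normal RBCs or, for the neuraminidase line, neuraminidase-treated RBCs. 37 °C for 18 h under 5% O2, 5% CO2, 90% N2. Cells washed with PBS, hydroethidine-labeled, read by flow cytometry (FL2). Inhibition controls were EGTA- and chloroquine-treated infected RBCs; uninfected RBCs served as invasion control.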

[2] = organism: Homo sapiens; assay: Binding affinity to RBC membrane receptor in 1 mg/mL chymotrypsin pretreated human RBC relative to untreated RBC
How it was run: (§2)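 Human RBCs (60% hematocrit) treated 1 h at 37 °C with neuraminidase (150 μU/mL), chymotrypsin (1 mg/mL) or trypsin (1 mg/mL). Standard radiolabeled-peptide binding then run on treated cells at 20% hematocrit. Binding expressed relative to untreated RBCs set as 100%.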

[3] = organism: Homo sapiens; assay: Binding affinity to RBC membrane receptor in 1 mg/mL trypsin pretreated human RBC relative to untreated RBC; how it was run: as §2
[4] = organism: Homo sapiens; assay: Binding affinity to RBC membrane receptor in 150 uU/mL neuraminidase pretreated human RBC relative to untreated RBC; how it was run: as §2
[5] = test system: Plasmodium falciparum; assay: Antiplasmodial activity against Plasmodium falciparum FCB2 assessed as inhibition of merozoite invasion of neuraminidase pretreated human erythrocytes at 200 uM after 18 hrs using hydroethidine staining by flow cytometry; type: functional; how it was run: as §1
[6] = organism: Homo sapiens; assay: Binding affinity to RBC membrane receptor in human RBC assessed as specific binding activity measured as ratio of specifically bound peptide/added peptide by gamma counter
How it was run: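 1 × 10^8 healthy-donor RBCs incubated in triplicate with four rising concentrations of 125I-peptide (0-560 nM), with or without unlabeled peptide, then washed in HBS (pH 7.4) and gamma-counted. Specific binding (total minus nonspecific) plotted against added peptide; the slope is the specific binding activity. The HABP cutoff is ≥2%.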

Row | Compound | Activity [6] [%] | other results
1 | CC[C@H](C)[C@H](NC(=O)[C@H](Cc1cnc[nH]1)NC(=O)[C@H](CO)NC(=O)[C@@H]1CCCN1C(=O)[C@H](CCC(N)=O)NC(=O)[C@@H](NC(=O)[C@@H](N)CC(C)C)[C@@H](C)CC)C(=O)N[C@@H](Cc1cnc[nH]1)C(=O)N[C@@H](CC(C)C)C(=O)N[C@@H](Cc1cnc[nH]1)C(=O)N[C@@H](CCCCN)C(=O)N[C@@H](CCSC)C(=O)N[C@@H](CCCCN)C(=O)N[C@@H](CC(C)C)C(=O)N1CCC[C@H]1C(=O)N[C@H](C(=O)N[C@H](C(=O)N[C@@H](CCC(N)=O)C(=O)N[C@@H](CCC(N)=O)C(=O)N[C@@H](CCC(N)=O)C(=O)N[C@@H](Cc1ccc(O)cc1)C(=O)O)[C@H](C)O)[C@@H](C)CC | > 2 | inhibition at 200 µM [1]: 48%; Activity [2]: 209%; Activity [3]: 79.4%; Activity [4]: 152%; inhibition at 200 µM [5]: 43%
2 | CC[C@H](C)[C@H](NC(=O)[C@@H](NC(=O)[C@H](CCCNC(=N)N)NC(=O)[C@H](CCC(N)=O)NC(=O)[C@H](CO)NC(=O)[C@@H](NC(=O)[C@H](CC(N)=O)NC(=O)[C@@H](NC(=O)[C@@H](NC(=O)[C@@H](N)CCCCN)[C@@H](C)O)[C@@H](C)CC)[C@H](C)O)[C@@H](C)O)C(=O)N[C@@H](CC(=O)O)C(=O)N[C@@H](CC(=O)O)C(=O)N[C@@H](CO)C(=O)N[C@@H](CC(N)=O)C(=O)N[C@@H](CCSC)C(=O)N[C@@H](CC(=O)O)C(=O)N[C@@H](CCCNC(=N)N)C(=O)N[C@@H](CC(N)=O)C(=O)N[C@@H](CC(N)=O)C(=O)N[C@@H](CCCNC(=N)N)C(=O)N[C@@H](Cc1ccc(O)cc1)C(=O)O | < 2 | –
3 | CC[C@H](C)[C@H](NC(=O)[C@H](CC(N)=O)NC(=O)[C@H](CCCCN)NC(=O)[C@H](CCC(=O)O)NC(=O)[C@H](CC(N)=O)NC(=O)[C@@H](NC(=O)[C@H](Cc1cnc[nH]1)NC(=O)[C@H](CCC(=O)O)NC(=O)[C@H](CC(N)=O)NC(=O)[C@H](CC(N)=O)NC(=O)[C@@H](NC(=O)[C@H](CC(N)=O)NC(=O)[C@H](CC(N)=O)NC(=O)[C@H](CCC(=O)O)NC(=O)[C@H](CC(N)=O)NC(=O)[C@@H](NC(=O)[C@H](Cc1cnc[nH]1)NC(=O)[C@H](CCC(=O)O)NC(=O)[C@H](CC(N)=O)NC(=O)[C@@H](N)CC(N)=O)[C@H](C)O)[C@@H](C)CC)[C@H](C)O)C(=O)N[C@@H](Cc1ccc(O)cc1)C(=O)O | < 2 | –
4 | CC[C@H](C)[C@H](NC(=O)[C@H](CCC(N)=O)NC(=O)[C@H](CCC(N)=O)NC(=O)[C@H](CO)NC(=O)[C@H](Cc1ccc(O)cc1)NC(=O)[C@H](CC(N)=O)NC(=O)[C@@H](NC(=O)[C@H](CC(N)=O)NC(=O)[C@H](Cc1cnc[nH]1)NC(=O)[C@@H](NC(=O)[C@H](Cc1ccccc1)NC(=O)[C@@H](NC(=O)[C@H](CC(=O)O)NC(=O)[C@@H](N)CO)C(C)C)[C@H](C)O)[C@@H](C)CC)C(=O)N[C@@H](CC(C)C)C(=O)N[C@@H](CC(N)=O)C(=O)N[C@@H](Cc1ccc(O)cc1)C(=O)N[C@@H](CO)C(=O)N[C@@H](CCC(N)=O)C(=O)N[C@@H](C)C(=O)O | < 2 | –
5 | CC[C@H](C)[C@H](NC(=O)[C@H](Cc1ccc(O)cc1)NC(=O)[C@H](CCC(=O)O)NC(=O)[C@H](Cc1ccc(O)cc1)NC(=O)[C@H](CCC(=O)O)NC(=O)[C@H](CCCCN)NC(=O)[C@H](C)NC(=O)[C@H](C)NC(=O)[C@H](CC(N)=O)NC(=O)[C@@H](NC(=O)[C@H](C)NC(=O)[C@H](CC(N)=O)NC(=O)[C@H](CC(N)=O)NC(=O)[C@H](CO)NC(=O)[C@H](CC(N)=O)NC(=O)[C@H](NC(=O)[C@@H](N)Cc1ccccc1)[C@@H](C)CC)C(C)C)C(=O)N[C@H](C(=O)N[C@@H](CCCCN)C(=O)N[C@@H](Cc1ccc(O)cc1)C(=O)O)[C@@H](C)CC | < 2 | –
6 | CC[C@H](C)[C@H](NC(=O)[C@H](Cc1ccccc1)NC(=O)[C@H](Cc1ccccc1)NC(=O)[C@H](Cc1ccccc1)NC(=O)[C@H](C)NC(=O)[C@@H](NC(=O)[C@H](CO)NC(=O)[C@H](CO)NC(=O)[C@@H](N)CS)[C@H](C)O)C(=O)N[C@@H](CCCCN)C(=O)N[C@@H](CC(N)=O)C(=O)N[C@@H](CO)C(=O)N[C@@H](CC(N)=O)C(=O)N[C@@H](CCC(=O)O)C(=O)N1CCC[C@H]1C(=O)N[C@@H](Cc1cnc[nH]1)C(=O)N[C@@H](Cc1cnc[nH]1)C(=O)N[C@H](C(=O)N[C@@H](Cc1ccccc1)C(=O)N[C@@H](CC(N)=O)C(=O)N[C@@H](Cc1ccc(O)cc1)C(=O)O)[C@@H](C)CC | < 2 | –
7 | CC[C@H](C)[C@H](NC(=O)[C@H](Cc1ccc(O)cc1)NC(=O)[C@H](CCC(=O)O)NC(=O)[C@H](CC(N)=O)NC(=O)[C@@H](NC(=O)[C@H](CCCCN)NC(=O)[C@@H](N)CCCCN)C(C)C)C(=O)N[C@@H](CC(N)=O)C(=O)N[C@@H](CC(N)=O)C(=O)N[C@@H](CO)C(=O)N[C@@H](CC(=O)O)C(=O)N[C@@H](CS)C(=O)N[C@@H](Cc1cnc[nH]1)C(=O)N[C@@H](CC(C)C)C(=O)N[C@H](C(=O)N[C@@H](CS)C(=O)N[C@@H](CO)C(=O)N[C@@H](CCCCN)C(=O)N[C@@H](Cc1ccc(O)cc1)C(=O)N[C@@H](CCCCN)C(=O)O)[C@@H](C)O (H-KKVNEYINNSDCHLTCSKYK-OH) | < 2 | –
8 | H-CIKQTYNNNKSIESLKLKIN-OH | < 2 | –
9 | H-DDNFIEYNILNADPDLRSHF-OH | < 2 | –
10 | H-DIENIIKQNEHTESYKNLDT-OH | < 2 | –
11 | H-DYSLLKLSYNKNQDIYKNIQ-OH | < 2 | –
12 | H-EDEDENENEVENENEDFNDIY-OH | < 2 | –
13 | H-EHTIYTLYQEIKTNLENIEQ-OH | > 2 | inhibition at 200 µM [1]: 72%; inhibition at 200 µM [5]: 71%
14 | H-EKGKRGTSRNNNIHTNENNIY-OH | < 2 | –
15 | H-EKIGLRQMENRLKGKYEEIK-OH | < 2 | –
16 | H-ELIPITQQIQTKMYTTNNIE-OH | < 2 | –
17 | H-FDQINQKYDDLTKNINQMND-OH | < 2 | –
18 | H-FKQILELKEKEHYITNKHTY-OH | > 2 | inhibition at 200 µM [1]: 46%; inhibition at 200 µM [5]: 47%
19 | H-FMQNETFKKNIDDKIKEMNNY-OH | < 2 | –
20 | H-HIKQILINYIQECKPIQNIS-OH | < 2 | –
21 | H-HKINNYSHNIEDLINQLQHK-OH | < 2 | –

Row | Compound | Activity [6] [%] | other results
22 | H-IFQKEFSEADNAHSEEKEEY-OH | < 2 | –
23 | H-IIKNITSIYYKINILNILII-OH | < 2 | –
24 | H-INNLMIISFDKNKSSDLMLQY-OH | < 2 | –
25 | H-IQERNQNNQIVKELKYNKQI-OH | < 2 | –
26 | H-IQHYQTKFNINTNTKQLQQL-OH | < 2 | –
27 | H-IQNHKNKQETKLNTTTIQELY-OH | < 2 | –
28 | H-IRKIYDIETIYQNDLHNIEE-OH | < 2 | –
29 | H-ITLLVSRKQLIYIEYIYFIN-OH | < 2 | –
30 | H-KANLQDRDIKYIVQNNDANN-OH | < 2 | –
31 | H-KEIKKVLPQLYIPKNEQEYI-OH | < 2 | –
32 | H-KIHTLEELKILTQEINDKNVY-OH | < 2 | –
33 | H-KINNNLKDITHIVINDNNTLY-OH | < 2 | –
34 | H-KNSQNQHDINKTHHTNNNYD-OH | – | inhibition at 200 µM [1]: 37%; inhibition at 200 µM [5]: 3%
35 | H-KYNLPQERIIKNYNHNGINN-OH | < 2 | –
36 | H-LNIKDKDEKKRKNDNLINNY-OH | < 2 | –
37 | H-LPEHIKQKSVSELNIYMKQI-OH | > 2 | inhibition at 200 µM [1]: 41%; inhibition at 200 µM [5]: 42%
38 | H-LPVYFDEVEDEVEDEVEDED-OH | < 2 | –
39 | H-LQLLKDIKEIQTKQIDTKINY-OH | < 2 | –
40 | H-MLETTKEQILLLWNNKKISQY-OH | > 2 | –
41 | H-MLSIFQDTKYGKHKNQQILS-OH | > 2 | inhibition at 200 µM [1]: 52%; Activity [2]: 93.2%; Activity [3]: 93%; Activity [4]: 200%; inhibition at 200 µM [5]: 42%
42 | H-NEEENEMGYGITNKRKNSET-OH | < 2 | inhibition at 200 µM [1]: 43%; inhibition at 200 µM [5]: 40%

Row | Compound | Activity [6] [%] | other results
43 | H-NGQKLKTDIILNSFVQINSSY-OH | < 2 | –
44 | H-NHVELYIKNFQKNKIQIHKN-OH | < 2 | –
45 | H-NILMDEIENYVKKYTESNRI-OH | > 2 | inhibition at 200 µM [1]: 46%; Activity [2]: 169%; Activity [3]: 220%; Activity [4]: 94.3%; inhibition at 200 µM [5]: 49%
46 | H-NISQNYNNHSLSFVHSINNH-OH | < 2 | –
47 | H-NLTNSTQEYINQIKAIPTNL-OH | < 2 | –
48 | H-NNEHANEKNIYNEHTNENNI-OH | < 2 | –
49 | H-NNLKDNIQININNIKSIIRNY-OH | < 2 | –
50 | H-NTTETQLNHIKQNINHFKYF-OH | > 2 | inhibition at 200 µM [1]: 97%; Activity [2]: 135%; Activity [3]: 55.5%; Activity [4]: 89.5%; inhibition at 200 µM [5]: 97%
51 | H-NYEHPNNYQQKNDEKISLQH-OH | < 2 | –
52 | H-PPNSPFRSYYDKNLNKDINE-OH | < 2 | –
53 | H-QEFNKKIQHFKEETQIMIWKY-OH | < 2 | –
54 | H-QENITTFENQYKDLIIKMNH-OH | < 2 | –
55 | H-QFYINEKNYNNNHDDHNDDH-OH | < 2 | –
56 | H-QNYNQENQEKSKMIDSENEK-OH | – | inhibition at 200 µM [1]: 39%; inhibition at 200 µM [5]: 37%
57 | H-TCHSIQTLLNNLISSKIIFKY-OH | < 2 | –
58 | H-TFNMYYNDIQQIKIKINQNE-OH | < 2 | –
59 | H-YNNNHDKQNEHKYNQGKSSG-OH | < 2 | –
60 | H-YNTSSQQKNNLHTNNNSNSR-OH | < 2 | –
61 | H-YTTFKYLQTLNKSLYDSIYK-OH | < 2 | –
